The source of these data is PMC7114262 (Antiviral Research, 2005).

Series [1] is described as follows: Cytotoxicity, tetrazolium dye assay, growing HEL monolayers. The conditions noted are these: human, growing HEL fibroblast monolayers. The format is cell-based. The gist of the method:
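Cytotoxicity in growing HEL fibroblasts: cells not serum-starved, about 10% confluent when compound was added. Viability read by tetrazolium colorimetric dye after 72 h of exposure, as absorbance at 470 nm relative to DMSO-matched control wells. CC50 obtained by linear regression of percent inhibition versus concentration, reported as mean ± standard deviation of quadruplicate experiments.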

Series [2] is described as follows: Cytotoxicity, tetrazolium dye assay, static HEL monolayers. The format is cell-based, human. The note with it: human, static (confluent, serum-starved) HEL fibroblast monolayers. The method, boiled down: (§1)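 Confluent HEL fibroblasts serum-starved 48 h, then exposed to a range of compound concentrations without virus or methylcellulose. After 72 h, viability read by tetrazolium colorimetric dye at 470 nm, as a percentage of DMSO-matched control wells. CC50 obtained by linear regression of percent inhibition against concentration, reported as mean ± standard deviation of quadruplicate experiments.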

The subject of another series is NF-κB. As to the kind of experiment: EMSA of HCMV-mediated NF-κB activation. The format is cell-based, human. The note with it: 24 hpi; 20 μM baicalein, 50 μM genistein. (In general: Mobility shift assays separate free from complexed probe on a gel.)
The test system of series [3] is HCMV DNA. The series can be described thus: HCMV DNA assay. The format is cell-based, human cytomegalovirus. The gist of the method:
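Confluent HEL cells serum-starved 48 h, then infected with HCMV at 2–5 pfu/cell with or without compound; 50 μM ganciclovir served as control. At 72 hpi, wells were frozen in PBS at −80 °C and thawed. DNA was denatured in NaOH/NaCl, neutralized with Tris pH 7.0, and baked onto nitrocellulose. Serial dilutions were probed 14 h at 42 °C with 32P nick-translated Towne genomic DNA and read by autoradiography; four independent experiments.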

Series [4] relates to HCMV proteins (IE1-72, IE2-86, UL84, UL94). As to the kind of experiment: Western blot / immunoprecipitation of HCMV proteins in infected HEL cells. Type of series: cell-based, human cytomegalovirus. A general note: In western blotting, separated proteins are transferred to a membrane and probed.
The next series deals with EGFR (Homo sapiens, UniProt P00533). As to the kind of experiment: HCMV-mediated EGFR tyrosine phosphorylation. The conditions noted are these: shortly after infection; 20 μM baicalein, 50 μM genistein. The format is cell-based.
Chain of EGFR (P00533 25-1210): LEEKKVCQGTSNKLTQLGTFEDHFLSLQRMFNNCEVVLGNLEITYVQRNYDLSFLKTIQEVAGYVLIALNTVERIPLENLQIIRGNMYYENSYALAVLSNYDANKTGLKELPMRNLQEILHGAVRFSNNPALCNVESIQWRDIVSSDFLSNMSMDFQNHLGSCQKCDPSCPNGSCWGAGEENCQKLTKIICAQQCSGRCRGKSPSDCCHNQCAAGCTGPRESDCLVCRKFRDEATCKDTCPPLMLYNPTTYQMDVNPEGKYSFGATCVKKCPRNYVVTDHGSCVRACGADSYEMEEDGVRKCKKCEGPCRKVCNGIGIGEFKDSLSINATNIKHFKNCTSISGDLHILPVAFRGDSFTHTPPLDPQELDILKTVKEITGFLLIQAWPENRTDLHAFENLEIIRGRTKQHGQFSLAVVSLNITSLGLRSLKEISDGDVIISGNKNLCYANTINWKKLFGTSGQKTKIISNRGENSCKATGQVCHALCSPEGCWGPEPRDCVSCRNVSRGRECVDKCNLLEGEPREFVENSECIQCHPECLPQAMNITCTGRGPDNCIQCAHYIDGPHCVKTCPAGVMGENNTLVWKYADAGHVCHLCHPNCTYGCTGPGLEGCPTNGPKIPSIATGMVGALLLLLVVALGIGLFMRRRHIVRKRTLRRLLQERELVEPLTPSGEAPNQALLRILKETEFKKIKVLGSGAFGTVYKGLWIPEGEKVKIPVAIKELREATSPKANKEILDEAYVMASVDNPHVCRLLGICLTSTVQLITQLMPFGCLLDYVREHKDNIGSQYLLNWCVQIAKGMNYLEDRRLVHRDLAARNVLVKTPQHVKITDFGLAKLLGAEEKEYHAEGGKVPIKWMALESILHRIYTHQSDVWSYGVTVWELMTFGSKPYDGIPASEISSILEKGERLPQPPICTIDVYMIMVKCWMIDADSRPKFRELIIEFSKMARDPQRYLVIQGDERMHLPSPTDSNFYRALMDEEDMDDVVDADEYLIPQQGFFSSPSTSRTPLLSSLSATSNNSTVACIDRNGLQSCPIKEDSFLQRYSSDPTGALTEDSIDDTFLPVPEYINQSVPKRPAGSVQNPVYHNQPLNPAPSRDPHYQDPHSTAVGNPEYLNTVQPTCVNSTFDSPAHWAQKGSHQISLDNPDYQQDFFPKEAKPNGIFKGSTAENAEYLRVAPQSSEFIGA
The subject of series [5] is HCMV DNA. As to the kind of experiment: Reversibility of antiviral effect after drug removal. Type of series: cell-based, human cytomegalovirus. The conditions noted are these: drug removed at 72 hpi; 20 μM baicalein, 50 μM genistein. The gist of the method: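 HEL cells infected with HCMV in presence of compound (20 or 50 μM) for 72 h. Medium then replaced with drug-free medium and replication allowed for a further 72 h. Viral DNA measured at 24 h intervals by 32P-probe dot blot hybridization; experiment reproduced twice.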

The next series concerns Static HEL fibroblasts. As to the kind of experiment: Cytotoxicity, tetrazolium dye assay, static HEL monolayers. Type of series: cell-based, human. The conditions noted are these: 20 μM (5.4 μg/ml) baicalein, 50 μM (13.5 μg/ml) genistein. The method, boiled down:
as §1

For series [6], the system named is cdk2, cyclin E, p53, and PCNA. The series can be described thus: Immunoblot of HCMV-induced cell cycle regulatory proteins. Type of series: cell-based, human. The conditions noted are these: 24 hpi; 50 μM ganciclovir, 20 μM baicalein, 50 μM genistein. The gist of the method: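 Confluent, serum-starved HEL cells given compound (20 or 50 μM final; 50 μM ganciclovir control) from 1 h before and throughout HCMV infection. Harvested at 24 hpi in SDS sample buffer and run on 8–10% SDS-PAGE. Immunoblotted for cdk2, cyclin E, p53 and PCNA (milk block, primary overnight at 4 °C, HRP secondary, ECL). Bands quantified by densitometry of scanned films.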

Series [7] concerns HCMV tegument protein pp65. As to the kind of experiment: HCMV nuclear translocation, pp65 fluorescence microscopy. Type of series: cell-based, human cytomegalovirus. The note with it: 6 hpi; 20 μM baicalein, 50 μM genistein. The method, boiled down:
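Confluent HEL fibroblasts on chamber slides, serum-starved overnight and chilled on ice. Ice-cold compound-containing or plain DMEM added 10 min before infection with HCMV at 2–5 pfu/cell ± compound: 1 h at 4 °C, then 1 h at 37 °C. Cells washed and kept 5 h at 37 °C ± compound. Methanol-fixed at −20 °C, stained with anti-pp65 (1:1000), fluorescein secondary (1:500) and DAPI; nuclear pp65 examined at 6 hpi.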

The conditions of series [8]: persons on a high soy diet, estimated; ref Adlercreutz et al., 1993; cited from earlier work.
In another series the test system is HCMV. The conditions noted are these: ≤12 μM genistein, IE1-72 protein levels at 24 hpi; ref Slobbe-van Drunen et al., 1997; cited from earlier work.

Structures are written as SMILES. Where only a bound is given, the exact number is not on record here.

As a reminder, the CC50 is the concentration giving 50% cytotoxicity. Lower therefore signals greater toxicity to the cells. `O=C1C[C@@H](c2ccc(O)cc2)Oc2cc(O)cc(O)c21` [Naringenin]: the CC50 at 72 h in series [1] and in series [2] was more than 100 µM each time.
As for `O=c1c(-c2ccc(O)cc2)coc2cc(O)ccc12` [Daidzein], the CC50 at 72 h in [1] and in series [2] was more than 200 µM throughout.
Take `O=C(O)[C@H]1O[C@@H](Oc2cc3oc(-c4ccccc4)cc(=O)c3c(O)c2O)[C@H](O)[C@@H](O)[C@@H]1O` [Baicalin]: the CC50 at 72 h in [1] and in series [2] was more than 400 µM throughout.
Regarding `O=c1cc(-c2ccc(O)c(O)c2)oc2cc(O)cc(O)c12` [Luteolin], the CC50 at 72 h in series [1] was 62 ± 10 µM; in series [2] it was more than 200 µM.
In the case of `O=c1cc(-c2ccccc2)oc2cc(O)c(O)c(O)c12` [Baicalein], the “HCMV induction of NF-κB” value in the series on NF-κB is “absent”. Besides, the “HCMV DNA level” value in the series on HCMV DNA [3] (20 μM baicalein, 72 hpi) is reported as “reduced to nearly background levels”. In addition, the CC50 at 72 h in series [1] and in series [2] was more than 100 µM each time. In addition, the “Levels of all three kinetic classes of HCMV proteins” value in [4] (20 μM baicalein, immunoblot 24, 48, 72 hpi) is “reduced to nearly background levels”. Also, at EGFR, the “HCMV-induced EGFR phosphorylation” value is given as “reduced to background levels”. Moreover, the “Reversibility of antiviral effects” value in the series on HCMV DNA [5] is “poorly reversible”. Further, the “Cytotoxicity in cell culture at concentration used for mechanism studies” value in the series on Static HEL fibroblasts is given as “did not display obvious cytotoxicity”. In addition, in [6], the “HCMV-mediated increases in steady-state levels of cdk2, cyclin E, p53, and PCNA” value (shortened to “HCMV-mediated increases”) is reported as “inhibited”. In series [7], the “Nuclear accumulation of pp65” value was “blocked”.
As for `O=c1cc(-c2ccc(O)cc2)oc2cc(O)cc(O)c12` [Apigenin], the CC50 at 72 h in series [1] and in [2] was more than 100 µM each time.
On to `Nc1nc(O)c2ncn(COC(CO)CO)c2n1` [Ganciclovir], for which the “HCMV-mediated increases” value in series [6] is reported as “not affected”.
For the compound `O=c1c(O)c(-c2ccc(O)c(O)c2)oc2cc(O)cc(O)c12` [Quercetin], the CC50 at 72 h in [1] and in series [2] was more than 400 µM each time.
One may read the inhibition as the share of the control response that was lost under treatment. With `O=c1c(-c2ccc(O)cc2)coc2cc(O)cc(O)c12` [Genistein], the “HCMV induction of NF-κB” value in the series on NF-κB was “absent”. The inhibition at 50 µM in the series on HCMV DNA [3] (Human betaherpesvirus 5, read-out: Inhibition of HCMV DNA replication) is approximately 95%. In [1], this compound displayed a CC50 at 72 h of 124 ± 52 µM. In series [4] (50 μM genistein, 24 hpi), the IE1-72 level entry is recorded as “slightly lower levels” and the “Reduction of IE2-86 levels” value is given as not above 65%. Further, the “UL84 and UL94 protein levels” value in series [4] (50 μM genistein, 48 and 72 hpi respectively) is “nearly background levels”. Further, the “Reversibility of antiviral effects” value in the series with HCMV DNA [5] was “fully”. Moreover, the Steady-state serum levels in [8] is 1 to 5 µM. Moreover, in the series with Static HEL fibroblasts, the “Cytotoxicity in cell culture at concentration used for mechanism studies” value is “did not display obvious cytotoxicity”. For the same compound, in [2], the CC50 at 72 h was more than 200 µM. For the same compound, the “Inhibition of HCMV replication” value in the series with HCMV is reported as “did not inhibit”. Moreover, the “HCMV-mediated increases” value in series [6] is listed as “inhibited”.
In the case of `O=c1c(O)c(-c2ccccc2)oc2cc(O)cc(O)c12` [Galangin], the half-maximal cytotoxic concentration (CC50) at 72 h in series [1] and in series [2] was more than 400 µM each time.
